According to ChEMBL document CHEMBL1799922, “Synthesis and antimycobacterial activity of prodrugs of indeno[2,1-c]quinoline derivatives” (Eur J Med Chem, 2011):
≈ marks a conversion by molar mass, not a printed value. Calls of active or inactive are those of the source. No cut-off for these calls is given here.

How the values were obtained:
[1] = test system: Mycobacterium tuberculosis; test: Antimicrobial activity against Mycobacterium tuberculosis H37Rv ATCC 27294 after 16 to 24 hrs by microplate alamar blue assay; format: functional
Procedure, shortened: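 M. tuberculosis H37Rv inoculum 2×10^5 cfu/mL (100 µL) added to twofold dilutions in Middlebrook 7H12 medium; final test range 128 µM to 0.5 µM from 12.8 mM DMSO stocks. Incubated 37 °C; day 7 Tween 80 plus Alamar Blue added, further 16-24 h at 37 °C. Fluorescence ex 530/em 590 nm; MIC = lowest concentration giving >90% fluorescence reduction versus replicate bacteria-only controls. Rifampin, isoniazid controls.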

[2] = Cytotoxicity against human U937 cells assessed as cell viability at 1.25 ug/ml after 72 hrs by MTT assay; format: cell-based, U-937; conditions: read-out: Activity
Procedure, shortened: (§1)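 U937 human monocytic cells plated at 1 × 10^5 cells/mL and allowed to adhere for 1 h at 37 °C in 5% CO2. Non-adherent cells were washed off with RPMI 1640. Adherent cells were exposed to compound in triplicate, with medium alone as the live control and 3% Tween 20 as the dead control. MTT (5 mg/mL in PBS) was then added for 3 h at 37 °C. Formazan was dissolved in 0.4 M HCl/isopropanol and absorbance read at 600 nm. Results are expressed as % cell viability.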

[3] = Cytotoxicity against human U937 cells assessed as cell viability at 5 ug/ml after 72 hrs by MTT assay; format: cell-based, U-937; conditions: read-out: Activity; procedure, shortened: as §1
[4] = Cytotoxicity against human U937 cells assessed as cell viability at 10 ug/ml after 72 hrs by MTT assay; format: cell-based, U-937; conditions: read-out: Activity; procedure, shortened: as §1
[5] = Cytotoxicity against human U937 cells assessed as cell viability at 20 ug/ml after 72 hrs by MTT assay; format: cell-based, U-937; conditions: read-out: Activity; procedure, shortened: as §1
[6] = test system: Serum; test: Stability of the compound in 80% human blood serum assessed as hydrolysis to 2-bromo-6-(1H-imidazol-1-yl)-7H-indeno[2,1-c]quinolin-7-one oxime at 1 mg after 24 hrs at 37 degC by LC-MS analysis; format: ADME, cell-free
Procedure, shortened: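 Enzymatic hydrolysis: 1 mg prodrug dissolved in 1 mL ethanol, then 200 µL preheated human blood serum diluted to 80% with 0.16 M phosphate buffer (pH 7.4) was added. Samples were kept at 37 °C (24 h) and centrifuged 10 min at 10,000 rpm. Remaining prodrug in the supernatant was monitored by TLC and LC-MS. t1/2 is the time to 50% hydrolysis.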

[7] = Stability of the compound in 10% aqueous ammonia buffer at pH 8 assessed as hydrolysis to 2-bromo-6-(1H-imidazol-1-yl)-7H-indeno[2,1-c]quinolin-7-one oxime at 1 mg at 37 degC by LC-MS analysis; format: physicochemical; parameters: scale not given: the % may be the effect or the level left
Procedure, shortened: (§2)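 Chemical hydrolysis: 1 mg prodrug dissolved in 1 mL of 10% aqueous ammonia in methanol (pH 8) and held in a thermostatted water bath at 37 °C, up to 24 h. Conversion to the parent oxime was followed by TLC and LC-MS. t1/2 is the time to 50% hydrolysis.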

[8] = Half life in 10% aqueous ammonia buffer at pH 8 assessed as hydrolysis to 2-bromo-6-(1H-imidazol-1-yl)-7H-indeno[2,1-c]quinolin-7-one oxime at 37 degC by LC-MS analysis; format: physicochemical; procedure, shortened: as §2
[9] = Octanol-water partition coefficient, log P of the compound at pH 7.4 at room temperature by UV spectrophotometric analysis; format: physicochemical
Procedure, shortened: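 Shake-flask method at room temperature: 1-octanol and phosphate buffer (pH 7.4) were pre-saturated by shaking for 24 h. Compound at 10^-4 M in equal volumes of both phases was shaken vigorously for 1 h, left to stand 15 min, then centrifuged 10 min at 10,000 rpm. UV absorbance of each phase was read at 280 nm against blanks, and P was taken as the octanol/water absorbance ratio.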

[10] = Selectivity index, ratio CC50 for human U937 cells to MIC for Mycobacterium tuberculosis H37Rv ATCC 27294; format: functional, U-937

SMILES | MIC [1] | viability at 72 h, 1.25 ug/ml [2] [%] | viability at 72 h, 10 ug/ml [4] [%] | logD [9] | other results
CC(C)(C)OC(=O)NCC(=O)OC1(C)c2ccccc2-c2c1c(-n1ccnc1)nc1ccc(Br)cc21 (configuration not stated) | 2.03 µg/mL (≈ 3.69 µM) | 90 | 62 | 1.8 | viability at 72 h, 5 ug/ml [3]: 83%; viability at 72 h, 20 ug/ml [5]: 28%; Activity [6]: Not Active; Activity [7]: 97%; half-life [8]: 24 h; Selectivity Index [10]: 6
CCCCCCCCCCCCCC(=O)O/N=C1\c2ccccc2-c2c1c(-n1ccnc1)nc1ccc(Br)cc21 | inactive | – | – | – | –
CCC(=O)OC1(C)c2ccccc2-c2c1c(-n1ccnc1)nc1ccc(Br)cc21 (configuration not stated) | inactive | – | – | – | –
CC(C)C[C@H](NC(=O)OC(C)(C)C)C(=O)O/N=C1\c2ccccc2-c2c1c(N1CCN(c3ccccn3)CC1)nc1ccc(Br)cc21 | inactive | – | – | – | –
CN(C)C(=O)OC1(C)c2ccccc2-c2c1c(-n1ccnc1)nc1ccc(Br)cc21 (configuration not stated) | 6 µg/mL (≈ 12.9 µM) | 63 | 69 | 1.9 | Activity [6]: Not Active; Activity [7]: Not Active
CCCCCCC(=O)O/N=C1\c2ccccc2-c2c1c(N1CCN(c3ccccn3)CC1)nc1ccc(Br)cc21 | inactive | – | – | – | –
CC1(O)c2ccccc2-c2c1c(-n1ccnc1)nc1ccc(Br)cc21 (configuration not stated) | 0.78 µg/mL (≈ 1.99 µM) | 93 | 64 | 1.7 | viability at 72 h, 5 ug/ml [3]: 64%; viability at 72 h, 20 ug/ml [5]: 37%; Selectivity Index [10]: 4.3
O/N=C1\c2ccccc2-c2c1c(N1CCN(c3ccccn3)CC1)nc1ccc(Br)cc21 | 6.25 µg/mL (≈ 12.9 µM) | 100 | 56 | 3.3 | viability at 72 h, 5 ug/ml [3]: 100%; viability at 72 h, 20 ug/ml [5]: 49%; Selectivity Index [10]: 71
CC(C)(C)OC(=O)NC1(C(=O)O/N=C2\c3ccccc3-c3c2c(N2CCN(c4ccccn4)CC2)nc2ccc(Br)cc32)CCCC1 | inactive | – | – | – | –
CCCCCCCCCCCCCCC(=O)OC1(C)c2ccccc2-c2c1c(-n1ccnc1)nc1ccc(Br)cc21 (configuration not stated) | inactive | – | – | – | –
O=C(/C=C/c1ccco1)O/N=C1\c2ccccc2-c2c1c(N1CCN(c3ccccn3)CC1)nc1ccc(Br)cc21 | 6 µg/mL (≈ 9.89 µM) | 100 | 85 | 1.4 | Activity [6]: Not Active; Activity [7]: 95%; half-life [8]: 96 h
CC(C)C[C@H](NC(=O)OCC1c2ccccc2-c2ccccc21)C(=O)O/N=C1\c2ccccc2-c2c1c(N1CCN(c3ccccn3)CC1)nc1ccc(Br)cc21 | inactive | – | – | – | –
CCCCCCCCCC(=O)O/N=C1\c2ccccc2-c2c1c(N1CCN(c3ccccn3)CC1)nc1ccc(Br)cc21 | inactive | – | – | – | –
CCCCCCCCC(=O)O/N=C1\c2ccccc2-c2c1c(N1CCN(c3ccccn3)CC1)nc1ccc(Br)cc21 | inactive | – | – | – | –
CN(C)C(=O)O/N=C1\c2ccccc2-c2c1c(-n1ccnc1)nc1ccc(Br)cc21 | 0.27 µg/mL (≈ 0.584 µM) | 77 | 61 | 1.1 | viability at 72 h, 5 ug/ml [3]: 82%; viability at 72 h, 20 ug/ml [5]: 50%; Activity [6]: Not Active; Activity [7]: Not Active; Selectivity Index [10]: 49
O=C(O/N=C1\c2ccccc2-c2c1c(N1CCN(c3ccccn3)CC1)nc1ccc(Br)cc21)C1CC1 | inactive | – | – | – | –
CSCC[C@H](NC(=O)OC(C)(C)C)C(=O)O/N=C1\c2ccccc2-c2c1c(N1CCN(c3ccccn3)CC1)nc1ccc(Br)cc21 | inactive | – | – | – | –
